Measurements as given in ChEMBL document CHEMBL1149023, “Quinone-methide triterpenes and salaspermic acid from Kokoona ochracea” (1994).
In brackets after ≈: the same amount, converted by molar mass.

Key:
[1] = Cytotoxicity against human U373 cells after 96 hrs by sulforhodamine B assay; type: functional, U-373MG ATCC; settings: U373 MG, read-out: ED50 (the source's name)
How it was run: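 U373 cells were treated in triplicate at 4 concentrations (0.16–20 µg/ml), final DMSO 0.5%, for 96 h at 37° in 5% CO2. Cells were fixed with cold 50% TCA, stained with 0.4% sulforhodamine B in 1% HOAc, and the dye was solubilized in 10 mM Tris. OD was read at 515 nm and ED50 was taken from percent of DMSO control.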

ZR-75-1 = assay: Cytotoxicity against human ZR-75-1 cells after 72 hrs by sulforhodamine B assay; type: functional; settings: ZR-75-1, 72 h, read-out: ED50 (the source's name)
How it was run: (§1)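 Cells went in triplicate into 4 concentrations (0.16–20 µg/ml) from DMSO stock, final DMSO 0.5% v/v, for 72 h at 37° in 5% CO2. Cells were fixed with cold 50% TCA and stained with 0.4% sulforhodamine B in 1% HOAc. Bound dye was dissolved in 10 mM Tris base and read at 515 nm. ED50 came from the averaged data as percent of DMSO controls. LNCaP and ZR-75-1 were kept in phenol red-free RPMI with hormone-free FBS plus 0.1 nM testosterone or estradiol, respectively.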

HT-1080 = assay: Cytotoxicity against human HT1080 cells after 48 hrs by sulforhodamine B assay; type: functional; settings: HT-1080, 48 h, read-out: ED50 (the source's name)
How it was run: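 HT-1080 was kept in MEME with 1% NAA and 10% heat-inactivated FBS. Cells were treated in triplicate at 4 concentrations (0.16–20 µg/ml), final DMSO 0.5%, for 48 h at 37° in 5% CO2. They were fixed with cold 50% TCA and stained with sulforhodamine B; OD was read at 515 nm. ED50 was taken against DMSO-only controls.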

MEL-2 (Homo sapiens) = assay: Cytotoxicity against human MEL-2 cells after 72 hrs by sulforhodamine B assay; settings: MEL-2, 72 h, read-out: ED50 (the source's name)
Lu1 = assay: Cytotoxicity against human Lu1 cells after 72 hrs by sulforhodamine B assay; type: functional; settings: Lu1, 72 h, read-out: ED50 (the source's name); how it was run: as §1
LNCaP = assay: Cytotoxicity against human LNCAP cells after 72 hrs by sulforhodamine B assay; type: functional; settings: read-out: ED50 (the source's name); how it was run: as §1
[2] = Cytotoxicity against human BC1 cells after 72 hrs by sulforhodamine B assay; type: functional; settings: BC1, 72 h, read-out: ED50 (the source's name); how it was run: as §1
[3] = Cytotoxicity against human KBV1 cells after 72 hrs by sulforhodamine B assay in presence of vinblastine; type: functional; settings: KB-V1, 72 h, read-out: ED50 (the source's name)
[4] = Cytotoxicity against human KBV1 cells after 72 hrs by sulforhodamine B assay in absence of vinblastine; type: functional; settings: KB-V1, 72 h, read-out: ED50 (the source's name)
KB = assay: Cytotoxicity against human KB cells after 72 hrs by sulforhodamine B assay; type: functional; settings: read-out: ED50 (the source's name); how it was run: as §1
Col2 = assay: Cytotoxicity against human Col2 cells after 72 hrs by sulforhodamine B assay; settings: Col2, 72 h, read-out: ED50 (the source's name)
A-431 = assay: Cytotoxicity against human A431 cells after 72 hrs by sulforhodamine B assay; type: functional; settings: A-431, 72 h, read-out: ED50 (the source's name); how it was run: as §1
P388 = assay: Cytotoxicity against mouse P388 cells after 48 hrs by sulforhodamine B assay; type: functional; settings: P388, 48 h, read-out: ED50 (the source's name)
How it was run: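 Murine P-388 was kept in Fisher's medium with 10% heat-inactivated FBS. Cells were exposed in triplicate to 4 concentrations (0.16–20 µg/ml), final DMSO 0.5%, for 48 h at 37° in 5% CO2. They were fixed with cold 20% TCA, stained with 0.4% sulforhodamine B, and read at 515 nm. ED50 was taken relative to DMSO controls.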

With `COC(=O)[C@]1(C)CC[C@]2(C)CC[C@]3(C)[C@H]4CC[C@]5(COC(C)=O)[C@@H](C)C(=O)CC[C@H]5[C@]4(C)CC[C@@]3(C)[C@@H]2C1` the EC50 [1] was greater than 20 µg/mL, the EC50 (ZR-75-1) was 6.2 µg/mL (≈ 11.7 µM) and the EC50 (HT-1080) was 10 µg/mL (≈ 18.9 µM). It also gave an EC50 (MEL-2 (Homo sapiens)) greater than 20 µg/mL, an EC50 (Lu1) of 11.9 µg/mL (≈ 22.5 µM) and an EC50 (LNCaP) of 11.8 µg/mL (≈ 22.3 µM). The EC50 [2] was greater than 20 µg/mL, the EC50 [3] was 12 µg/mL and the EC50 [4] was 9.8 µg/mL (≈ 18.5 µM). The EC50 (KB) was 10.1 µg/mL (≈ 19.1 µM), the EC50 (Col2) was greater than 20 µg/mL and the EC50 (A-431) was 5.2 µg/mL (≈ 9.83 µM). It also gave an EC50 (P388) greater than 5 µg/mL.

With `CC1=C(O)C(=O)C=C2C1=CC=C1[C@@]2(C)CC[C@@]2(C)[C@@H]3C[C@@](C)(O)C(=O)C[C@]3(C)CC[C@]12C` the EC50 [1] was 0.8 µg/mL (≈ 1.83 µM), the EC50 (ZR-75-1) was 1 µg/mL (≈ 2.29 µM) and the EC50 (HT-1080) was 2.1 µg/mL (≈ 4.81 µM). It also gave an EC50 (MEL-2 (Homo sapiens)) of 1.5 µg/mL (≈ 3.44 µM), an EC50 (Lu1) of 2.2 µg/mL (≈ 5.04 µM) and an EC50 (LNCaP) of 1 µg/mL (≈ 2.29 µM). For the same molecule, the EC50 [2] was 0.9 µg/mL (≈ 2.06 µM), the EC50 [3] was 3.3 µg/mL and the EC50 [4] was 3 µg/mL (≈ 6.87 µM). For the same molecule, the EC50 (KB) was 1.7 µg/mL (≈ 3.89 µM), the EC50 (Col2) was 5.8 µg/mL (≈ 13.3 µM) and the EC50 (A-431) was 1.1 µg/mL (≈ 2.52 µM). The EC50 (P388) was 2 µg/mL (≈ 4.58 µM).

`C[C@@H]1[C@@]23CC[C@H]4[C@@](C)(CC[C@@]5(C)[C@@H]6C[C@](C)(C(=O)O)CC[C@]6(C)CC[C@]45C)[C@@H]2CC[C@@]1(O)OC3` [SALASPERMIC ACID] showed an EC50 [1] greater than 20 µg/mL, an EC50 (ZR-75-1) greater than 20 µg/mL and an EC50 (HT-1080) greater than 20 µg/mL. It also gave an EC50 (MEL-2 (Homo sapiens)) greater than 20 µg/mL, an EC50 (Lu1) greater than 20 µg/mL and an EC50 (LNCaP) greater than 20 µg/mL. The EC50 [2] was greater than 20 µg/mL, the EC50 [3] was greater than 20 µg/mL and the EC50 [4] was greater than 20 µg/mL. For the same molecule, the EC50 (KB) was greater than 20 µg/mL, the EC50 (Col2) was greater than 20 µg/mL and the EC50 (A-431) was greater than 20 µg/mL. For the same molecule, the EC50 (P388) was greater than 5 µg/mL.

For `COC(=O)[C@]1(C)CC[C@]2(C)CC[C@]3(C)[C@H]4CC[C@@]56CO[C@@](O)(CC[C@H]5[C@]4(C)CC[C@@]3(C)[C@@H]2C1)[C@@H]6C` [SALASPERMIC ACID METHYL ESTER], the EC50 [1] was greater than 20 µg/mL, the EC50 (ZR-75-1) was greater than 20 µg/mL and the EC50 (HT-1080) was greater than 20 µg/mL. It also gave an EC50 (MEL-2 (Homo sapiens)) greater than 20 µg/mL, an EC50 (Lu1) greater than 20 µg/mL and an EC50 (LNCaP) greater than 20 µg/mL. For the same molecule, the EC50 [2] was greater than 20 µg/mL, the EC50 [3] was greater than 20 µg/mL and the EC50 [4] was greater than 20 µg/mL. For the same molecule, the EC50 (KB) was greater than 20 µg/mL, the EC50 (Col2) was greater than 20 µg/mL and the EC50 (A-431) was greater than 20 µg/mL. For the same molecule, the EC50 (P388) was greater than 5 µg/mL.

For `CC1=C(O)C(=O)C=C2C1=CC=C1[C@@]2(C)CC[C@@]2(C)[C@@H]3C[C@@H](C)C(=O)C[C@]3(C)CC[C@]12C` [TINGENONE], the EC50 [1] was 0.6 µg/mL (≈ 1.43 µM), the EC50 (ZR-75-1) was 0.2 µg/mL (≈ 0.476 µM) and the EC50 (HT-1080) was 0.7 µg/mL (≈ 1.66 µM). For the same molecule, the EC50 (MEL-2 (Homo sapiens)) was 0.2 µg/mL (≈ 0.476 µM), the EC50 (Lu1) was 0.6 µg/mL (≈ 1.43 µM) and the EC50 (LNCaP) was 0.7 µg/mL (≈ 1.66 µM). The EC50 [2] was 0.3 µg/mL (≈ 0.713 µM), the EC50 [3] was 0.5 µg/mL and the EC50 [4] was 0.4 µg/mL (≈ 0.951 µM). For the same molecule, the EC50 (KB) was 0.9 µg/mL (≈ 2.14 µM), the EC50 (Col2) was 0.2 µg/mL (≈ 0.476 µM) and the EC50 (A-431) was 0.4 µg/mL (≈ 0.951 µM). The EC50 (P388) was 0.1 µg/mL (≈ 0.238 µM).

With `CC1=C(O)C(=O)C=C2C1=CC=C1[C@@]2(C)CC[C@@]2(C)[C@@H]3C[C@](C)(C(=O)O)CC[C@]3(C)CC[C@]12C` [CELASTROL] the EC50 [1] was 0.4 µg/mL (≈ 0.888 µM), the EC50 (ZR-75-1) was 0.4 µg/mL (≈ 0.888 µM) and the EC50 (HT-1080) was 0.5 µg/mL (≈ 1.11 µM). The EC50 (MEL-2 (Homo sapiens)) was 0.6 µg/mL (≈ 1.33 µM), the EC50 (Lu1) was 1.3 µg/mL (≈ 2.88 µM) and the EC50 (LNCaP) was 0.3 µg/mL (≈ 0.666 µM). It also gave an EC50 [2] of 0.3 µg/mL (≈ 0.666 µM), an EC50 [3] of 1.7 µg/mL and an EC50 [4] of 2.4 µg/mL (≈ 5.33 µM). The EC50 (KB) was 1.2 µg/mL (≈ 2.66 µM), the EC50 (Col2) was 2.3 µg/mL (≈ 5.1 µM) and the EC50 (A-431) was 0.6 µg/mL (≈ 1.33 µM). For the same molecule, the EC50 (P388) was 3.5 µg/mL (≈ 7.77 µM).
